According to PubChem BioAssay:
Active and inactive are the calls of the source. Unless noted, no stated cut-off is given here; in the data, active means inhibition above about 30%; inactive means the rest.

Legend:
[1] = reducers of endogenous Her2 protein level, primary screen, SKBR3 breast tumor cells, AlphaScreen, ATP viability (AID 461;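 active means Her2 level under about 52% in both replicate screens, with viability over 70% of control, limit read from the data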;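 on Her2 level: lower value means less Her2 protein in the cells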;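 on viability: percent of carrier control wells set as 100% viability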); conditions: 18-24 h, measured here: SKBR3 viability, ATP luminescence, at 10 µM
[2] = target: Receptor tyrosine-protein kinase erbB-2 (Homo sapiens) (UniProt P04626); test: as above; conditions: 18-24 h, at 10 µM, stronger effect = lower value
Receptor tyrosine-protein kinase erbB-2 (Homo sapiens), sequence (P04626 whole entry, looked up): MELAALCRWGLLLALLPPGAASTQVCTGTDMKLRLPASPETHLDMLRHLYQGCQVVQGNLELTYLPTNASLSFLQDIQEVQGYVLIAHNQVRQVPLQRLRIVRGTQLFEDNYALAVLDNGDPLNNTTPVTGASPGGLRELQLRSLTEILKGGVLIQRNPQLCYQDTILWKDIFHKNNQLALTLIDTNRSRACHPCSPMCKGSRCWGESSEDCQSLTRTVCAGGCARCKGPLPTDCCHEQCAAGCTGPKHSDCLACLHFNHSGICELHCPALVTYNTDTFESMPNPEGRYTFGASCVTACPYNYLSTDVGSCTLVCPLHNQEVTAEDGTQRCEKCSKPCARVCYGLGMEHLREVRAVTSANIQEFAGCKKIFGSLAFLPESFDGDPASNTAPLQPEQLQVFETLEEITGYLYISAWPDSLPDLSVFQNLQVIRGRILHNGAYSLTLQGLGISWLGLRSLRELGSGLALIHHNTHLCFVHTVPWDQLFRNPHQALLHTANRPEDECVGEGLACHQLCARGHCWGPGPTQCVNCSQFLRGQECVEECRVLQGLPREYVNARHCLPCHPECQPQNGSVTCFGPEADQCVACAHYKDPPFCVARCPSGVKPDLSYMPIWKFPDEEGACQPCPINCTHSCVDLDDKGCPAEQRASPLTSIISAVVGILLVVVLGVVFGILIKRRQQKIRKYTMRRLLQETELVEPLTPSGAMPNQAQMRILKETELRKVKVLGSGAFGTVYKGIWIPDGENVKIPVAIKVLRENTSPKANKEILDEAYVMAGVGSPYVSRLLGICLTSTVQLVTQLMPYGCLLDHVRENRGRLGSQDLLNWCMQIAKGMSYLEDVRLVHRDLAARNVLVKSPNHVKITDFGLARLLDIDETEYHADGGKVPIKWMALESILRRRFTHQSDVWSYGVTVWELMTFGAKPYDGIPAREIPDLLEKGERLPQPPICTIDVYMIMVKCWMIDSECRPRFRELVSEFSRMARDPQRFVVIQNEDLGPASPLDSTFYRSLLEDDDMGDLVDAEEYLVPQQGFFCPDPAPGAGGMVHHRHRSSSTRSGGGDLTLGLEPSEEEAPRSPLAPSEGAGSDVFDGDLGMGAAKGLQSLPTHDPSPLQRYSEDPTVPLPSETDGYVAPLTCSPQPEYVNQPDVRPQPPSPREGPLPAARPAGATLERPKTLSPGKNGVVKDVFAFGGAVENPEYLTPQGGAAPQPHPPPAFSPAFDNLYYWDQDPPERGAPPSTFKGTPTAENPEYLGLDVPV

[3] = SK-BR-3 cell growth inhibitors, pilot screen, 24 h, human (AID 572;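 active means viability at or below 10% of carrier control in both of two separate runs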;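 further: compound exposure lasted between 18 and 24 h rather than exactly 24 h; 100% = carrier-treated control wells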); conditions: SK-BR-3 viability, CellTiter-Glo luminescence, at 10 µM, stronger effect = lower value
[4] = HUVEC growth inhibition – cell-based, human, primary screen (AID 575;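 active means viability at or below 30% in both replicate assays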;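 further: 100% = median of untreated cell wells with 0.1% DMSO on each plate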); conditions: HUVEC proliferation, CellTiter-Glo luminescence, 72 h; at 10 µM; stronger effect = lower value
Method in brief: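 Timing: 72 h treatment at 37 °C; material: HUVEC primary cells; technique: CellTiter-Glo luminescence measuring cellular ATP; controls: vehicle and MePR control wells; measure: percent of median DMSO-control luminescence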

[5] = growth inhibitors of H69AR lung tumor, primary screen, human, duplicate replicates (AID 580;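 active means viability at or under a set limit in both replicates, limit being median viability minus 3 SD, cut at about 48% in these data, passing the limit was not always enough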;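 further: 100% = mean luminescence of untreated wells and 0% = no signal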); conditions: H69AR lung tumor cells viability, ATP luminescence, 72 h; at 10 µM; stronger effect = lower value
[6] = reversal of MRP1-mediated doxorubicin resistance, pilot screen, H69AR cells, doxorubicin co-treatment (AID 601;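 active means viability loss from added drug above about 55%, and viability with drug at most 40%, in both replicates, limit read from the data, passing the limit was not always enough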); conditions: CellTiter-Glo, 72 h, at 10 µM; for differential viability (reversal): stronger effect = higher value
[7] = 384-well plate pilot, post-Golgi transport modulator project, inhibition of yeast transport mutant growth (AID 636; in the data active means inhibition above about 31%); conditions: absorbance 615 nm, about 18 h, stronger effect = higher value
[8] = growth suppression of yeast trafficking mutant, preliminary HTS, modulators of trafficking downstream of Golgi apparatus project, 1536-format plate, OD 615 nm (AID 637); conditions: yeast transport mutant growth, absorbance 615 nm, 18 h; stronger effect = higher value
[9] = H69AR cells + 2 uM doxorubicin, measured here: viability with 2 uM doxorubicin, stronger effect = lower value
[10] = H69AR cells, compound alone cytotoxicity

Row | SMILES | viability [1] | Her2 level [2] | viability [3] | viability [4] | viability [5] | differential viability (reversal) ([6]; H69AR cells + 2 uM doxorubicin) | viability [6, 9] | viability [6, 10] | inhibition [7] | inhibition [8]
1 | CC1(C)OC(=O)C(=CNc2ccccc2F)C(=O)O1 | 102% | 83.5% (inactive) | 102% (inactive) | 97.6% (inactive) | 91.2% (inactive) | -1.11% (inactive) | 92.4% | 91.2% | -2.99% (inactive) | 2.06% (inactive)
2 | COc1cc(Cn2c(C(=O)O)cc3sccc32)cc(OC)c1OC | 107% | 102% (inactive) | 107% (inactive) | 98.4% (inactive) | 94.1% (inactive) | 2.41% (inactive) | 91.7% | 94.1% | -1.97% (inactive) | 6.56% (inactive)
3 | Cc1cc(Br)ccc1NC(=O)CCN1C(=O)c2ccncc2C1=O | 104% | 113% (inactive) | 104% (inactive) | 86.1% (inactive) | 95.6% (inactive) | 3.85% (inactive) | 91.7% | 95.6% | -3.78% (inactive) | -9.18% (inactive)
4 | O=C1CCC(=O)N1OCCCCOc1ccccc1 | 123% | 93% (inactive) | 123% (inactive) | 107% (inactive) | 96.2% (inactive) | 5.21% (inactive) | 91% | 96.2% | -3.55% (inactive) | 0.48% (inactive)
5 | COc1ccc(-c2cc(C(F)F)n3ncc(C(=O)NCC4CCCO4)c3n2)cc1 (stereo not given) | 92% | 89% (inactive) | 92% (inactive) | 82.7% (inactive) | 73.6% (inactive) | -3.58% (inactive) | 77.2% | 73.6% | -0.79% (inactive) | 4.35% (inactive)
6 | COc1ccc(CN(C(=O)c2cccs2)c2nccs2)cc1OC | 74% | 68.5% (inactive) | 74% (inactive) | 90.4% (inactive) | 94.6% (inactive) | -4.98% (inactive) | 99.6% | 94.6% | -4.46% (inactive) | -0.98% (inactive)
7 | Cc1csc(NC(=O)CSc2nsc(SCC(=O)Nc3nc(C)cs3)c2C#N)n1 | 94.5% | 69% (inactive) | 94.5% (inactive) | 58.7% (inactive) | 6.57% (active) | -1.3% (inactive) | 7.88% | 6.57% | -6.67% (inactive) | -1.43% (inactive)
8 | O=C(CN(Cc1ccco1)C(=O)CNS(=O)(=O)c1ccc(Cl)cc1)NCc1ccc(F)cc1 | 118% | 106% (inactive) | 118% (inactive) | 83.4% (inactive) | 81.4% (inactive) | -5.12% (inactive) | 86.5% | 81.4% | -0.53% (inactive) | 1.77% (inactive)
9 | COc1ccc(CNc2nc3nc(C)cc(C)n3n2)cc1OC | 104% | 94.5% (inactive) | 104% (inactive) | 111% (inactive) | 108% (inactive) | 5.1% (inactive) | 103% | 108% | -1.71% (inactive) | 7.21% (inactive)
10 | Cc1ccc(-c2cc(C(F)(F)F)n3ncc(C(=O)O)c3n2)cc1 | 91% | 90.5% (inactive) | 91% (inactive) | 113% (inactive) | 99.7% (inactive) | 7.33% (inactive) | 92.4% | 99.7% | -7.87% (inactive) | 0.48% (inactive)
11 | COc1ccc(S(=O)(=O)N2CN(Cc3ccco3)c3nc4ccccc4nc32)cc1 | 101% | 84.5% (inactive) | 101% (inactive) | 99.2% (inactive) | 102% (inactive) | 7.69% (inactive) | 94.2% | 102% | 1.82% (inactive) | 1.11% (inactive)
12 | O=C(CSc1nc2ccccc2s1)N1CCN(C(=O)c2ccco2)CC1 | 86.5% | 97% (inactive) | 86.5% (inactive) | 79.8% (inactive) | 104% (inactive) | 9.76% (inactive) | 94.6% | 104% | -3.82% (inactive) | -5.17% (inactive)
13 | CCOc1ccc(Nc2nc(Cc3nnc(SCC(N)=O)o3)cs2)cc1 | 106% | 88% (inactive) | 106% (inactive) | 89.8% (inactive) | 93.6% (inactive) | 13.2% (inactive) | 80.4% | 93.6% | -6.1% (inactive) | -2.7% (inactive)
14 | COc1cc(OC)c(OC)cc1CN(C)CCc1ccccn1 | 104% | 107% (inactive) | 104% (inactive) | 96.7% (inactive) | 86.9% (inactive) | -4.87% (inactive) | 91.8% | 86.9% | -1.79% (inactive) | 7% (inactive)
15 | Cc1cccc(-c2nnn(CC/C(N)=N/O)n2)c1 | 85% | 84.5% (inactive) | 85% (inactive) | 85.3% (inactive) | 104% (inactive) | -1.3% (inactive) | 105% | 104% | -2.53% (inactive) | -0.16% (inactive)
